{"source": "ChEMBL document CHEMBL1629497", "about": "“Synthesis and biological evaluation of new N-alkyl 1-aryl-5-(1H-pyrrol-1-yl)-1H-pyrazole-3-carboxamides as cannabinoid receptor ligands” (Eur J Med Chem, 2010)", "key": {"Rattus norvegicus [1]": {"test_system": "Rattus norvegicus", "experiment": "Antiobesity activity in diet-induced obese Wistar rat assessed as reduction in food intake at 1 mg/kg, ip measured after 1 to 6 hrs relative to vehicle-treated control", "format": "functional", "design": "scale not given: the % may be the effect or the level left", "settings": "route intraperitoneal", "in_short": "(§1)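 Adult male Wistar rats (~500 g) were individually housed on an inverted 12:12 h cycle with free access to chow and water. Groups of 7–8, matched for body weight and 3-day food intake, received vehicle or compound i.p. (saline with a few drops of Tween 80, 3 mL/kg) 30 min before lights off. Food and water were weighed at 1–6 h and 24 h. Analysis was by ANOVA and Mann-Whitney.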"}, "Rattus norvegicus [2]": {"test_system": "Rattus norvegicus", "experiment": "Antiobesity activity in diet-induced obese Wistar rat assessed as reduction in food intake at 10 mg/kg, ip measured after 24 hrs relative to vehicle-treated control", "format": "functional, organism-based", "design": "dose 10 mg/kg", "in_short": "as §1"}, "[3]": {"experiment": "Tmax in Wistar rat brain at 10 mg/kg, ip", "format": "ADME, organism-based", "design": "dose 10 mg/kg, route intraperitoneal", "in_short": "(§2)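 Rats (n = 18) were dosed at 10 mg/kg i.p. in 2% Tween 80/98% saline (1 mL/kg). Plasma and brain were sampled at 30, 60, 120, 240 and 480 min and 24 h, then stored at −80 °C. Samples were extracted with internal standard and quantified by LC-MS/MS against calibration curves. Non-compartmental analysis was used, and brain penetration was taken as the AUC ratio. Values are means of three rats.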"}, "Rattus norvegicus [4]": {"test_system": "Rattus norvegicus", "experiment": "Antiobesity activity in diet-induced obese Wistar rat assessed as water intake at 0.1 mg/kg, ip measured after 24 hrs relative to vehicle-treated control", "format": "functional, organism-based", "design": "dose 0.1 mg/kg", "in_short": "as §1"}, "Rattus norvegicus [5]": {"test_system": "Rattus norvegicus", "experiment": "Antiobesity activity in diet-induced obese Wistar rat assessed as reduction in food intake at 0.1 mg/kg, ip measured after 1 to 6 hrs relative to vehicle-treated control", "format": "functional, organism-based", "design": "dose 0.1 mg/kg", "in_short": "as §1"}, "Rattus norvegicus [6]": {"test_system": "Rattus norvegicus", "experiment": "Antiobesity activity in diet-induced obese Wistar rat assessed as reduction in food intake at 10 mg/kg, ip measured after 1 to 6 hrs relative to vehicle-treated control", "format": "functional", "design": "scale not given: the % may be the effect or the level left", "settings": "route intraperitoneal", "in_short": "as §1"}, "Rattus norvegicus [7]": {"test_system": "Rattus norvegicus", "experiment": "Antiobesity activity in diet-induced obese Wistar rat assessed as water intake at 1 mg/kg, ip measured after upto 6 hrs relative to vehicle-treated control", "format": "functional, organism-based", "design": "dose 1 mg/kg", "in_short": "as §1"}, "[8]": {"experiment": "Cmax in Wistar rat plasma at 10 mg/kg, ip", "format": "ADME, organism-based", "design": "dose 10 mg/kg, route intraperitoneal", "in_short": "as §2"}, "[9]": {"experiment": "Half life in Wistar rat brain at 10 mg/kg, ip", "format": "ADME, organism-based", "design": "dose 10 mg/kg, route intraperitoneal", "in_short": "as §2"}, "[10]": {"experiment": "Tmax in Wistar rat plasma at 10 mg/kg, ip", "format": "ADME, organism-based", "design": "dose 10 mg/kg, route intraperitoneal", "in_short": "as §2"}, "Cannabinoid receptor 1": {"target": "Cannabinoid receptor 1 (Homo sapiens, UniProt P21554)", "sequence (P21554 whole entry)": "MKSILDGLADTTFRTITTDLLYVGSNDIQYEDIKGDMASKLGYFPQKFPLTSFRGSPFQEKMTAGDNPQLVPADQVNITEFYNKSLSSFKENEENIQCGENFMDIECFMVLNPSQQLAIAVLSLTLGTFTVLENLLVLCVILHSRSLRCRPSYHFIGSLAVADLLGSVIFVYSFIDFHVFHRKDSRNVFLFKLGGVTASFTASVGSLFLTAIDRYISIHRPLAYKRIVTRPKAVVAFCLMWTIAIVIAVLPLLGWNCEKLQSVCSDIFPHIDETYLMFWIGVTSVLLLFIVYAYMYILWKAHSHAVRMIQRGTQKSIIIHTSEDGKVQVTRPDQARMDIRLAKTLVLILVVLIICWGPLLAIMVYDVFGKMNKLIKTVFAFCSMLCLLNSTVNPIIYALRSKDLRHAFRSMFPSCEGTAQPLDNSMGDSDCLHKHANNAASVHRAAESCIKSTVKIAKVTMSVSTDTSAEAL", "experiment": "biochemical", "format": "cell-based, HEK293"}, "Rattus norvegicus [11]": {"test_system": "Rattus norvegicus", "experiment": "Antiobesity activity in diet-induced obese Wistar rat assessed as water intake at 0.1 mg/kg, ip measured upto 6 hrs relative to vehicle-treated control", "format": "functional, organism-based", "design": "dose 0.1 mg/kg", "in_short": "as §1"}, "[12]": {"experiment": "Mean residence time in Wistar rat brain at 10 mg/kg, ip", "format": "ADME, organism-based", "design": "dose 10 mg/kg, route intraperitoneal", "in_short": "as §2"}, "Rattus norvegicus [13]": {"test_system": "Rattus norvegicus", "experiment": "Antiobesity activity in diet-induced obese Wistar rat assessed as water intake at 10 mg/kg, ip measured upto 6 hrs relative to vehicle-treated control", "format": "functional, organism-based", "design": "dose 10 mg/kg", "in_short": "as §1"}, "[14]": {"experiment": "Half life in Wistar rat plasma at 10 mg/kg, ip", "format": "ADME, organism-based", "design": "dose 10 mg/kg, route intraperitoneal", "in_short": "as §2"}, "Cannabinoid receptor 2": {"target": "Cannabinoid receptor 2 (Homo sapiens, UniProt P34972)", "sequence (P34972 whole entry)": "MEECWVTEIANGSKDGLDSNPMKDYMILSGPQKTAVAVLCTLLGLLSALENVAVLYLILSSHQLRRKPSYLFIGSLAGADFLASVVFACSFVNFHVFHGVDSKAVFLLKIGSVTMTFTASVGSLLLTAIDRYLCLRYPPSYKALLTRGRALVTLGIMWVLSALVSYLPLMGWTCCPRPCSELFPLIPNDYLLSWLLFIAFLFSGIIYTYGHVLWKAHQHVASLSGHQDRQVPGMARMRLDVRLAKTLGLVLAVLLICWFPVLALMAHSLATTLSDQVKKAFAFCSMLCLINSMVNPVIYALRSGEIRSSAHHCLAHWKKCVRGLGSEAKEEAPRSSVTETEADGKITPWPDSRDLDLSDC", "experiment": "Displacement of [3H]CP-55,940 from recombinant human CB2 receptor transfected in HEK cells", "format": "cell-based, HEK293", "in_short": "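Competition binding used membranes from HEK cells transfected with hCB1 or hCB2. Data are means of at least three experiments in duplicate. The selectivity index is Ki(CB2)/Ki(CB1).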"}, "[15]": {"experiment": "AUC (last) in Wistar rat plasma at 10 mg/kg, ip", "format": "ADME, organism-based", "design": "dose 10 mg/kg, route intraperitoneal, time 0 - last", "in_short": "as §2"}, "[16]": {"experiment": "AUC in Wistar rat brain at 10 mg/kg, ip", "format": "ADME, organism-based", "design": "dose 10 mg/kg, route intraperitoneal", "in_short": "as §2"}, "Rattus norvegicus [17]": {"test_system": "Rattus norvegicus", "experiment": "Antiobesity activity in diet-induced obese Wistar rat assessed as water intake at 10 mg/kg, ip measured after 24 hrs relative to vehicle-treated control", "format": "functional, organism-based", "design": "dose 10 mg/kg", "in_short": "as §1"}, "Brain": {"test_system": "Brain", "experiment": "Drug level in Wistar rat brain at 10 mg/kg, ip", "format": "ADME, organism-based", "design": "dose 10 mg/kg, route intraperitoneal", "settings": "in vivo", "in_short": "as §2"}, "Rattus norvegicus [18]": {"test_system": "Rattus norvegicus", "experiment": "Antiobesity activity in diet-induced obese Wistar rat assessed as water intake at 1 mg/kg, ip measured after 24 hrs relative to vehicle-treated control", "format": "functional, organism-based", "design": "dose 1 mg/kg", "in_short": "as §1"}, "Rattus norvegicus [19]": {"test_system": "Rattus norvegicus", "experiment": "Antiobesity activity in diet-induced obese Wistar rat assessed as water intake at 3 mg/kg, ip measured after 24 hrs relative to vehicle-treated control", "format": "functional, organism-based", "design": "dose 3 mg/kg", "in_short": "as §1"}, "[20]": {"experiment": "Cmax in Wistar rat brain at 10 mg/kg, ip", "format": "ADME, organism-based", "design": "dose 10 mg/kg, route intraperitoneal", "in_short": "as §2"}, "Rattus norvegicus [21]": {"test_system": "Rattus norvegicus", "experiment": "Antiobesity activity in diet-induced obese Wistar rat assessed as reduction in food intake at 1 mg/kg, ip measured after 24 hrs relative to vehicle-treated control", "format": "functional, organism-based", "design": "dose 1 mg/kg", "in_short": "as §1"}, "[22]": {"experiment": "Mean residence time in Wistar rat plasma at 10 mg/kg, ip", "format": "ADME, organism-based", "design": "dose 10 mg/kg, route intraperitoneal", "in_short": "as §2"}}, "note": "The source made the active and inactive calls. The rule behind the calls is not given here.", "data": [{"smiles": "CCCCCCNC(=O)c1nn(-c2ccc(Cl)cc2Cl)c(-n2cccc2)c1C", "values": [{"measurement": "Activity", "setting": "Rattus norvegicus [1]", "value": 10, "unit": "%"}, {"measurement": "Activity", "setting": "Rattus norvegicus [2]", "value": "inactive"}, {"measurement": "Tmax", "setting": "[3]", "value": 0.5, "unit": "h"}, {"measurement": "Activity", "setting": "Rattus norvegicus [4]", "value": "inactive"}, {"measurement": "Activity", "setting": "Rattus norvegicus [5]", "value": "inactive"}, {"measurement": "Activity", "setting": "Rattus norvegicus [6]", "value": 25, "unit": "%"}, {"measurement": "Activity", "setting": "Rattus norvegicus [7]", "value": "inactive"}, {"measurement": "Cmax", "setting": "[8]", "value": 170, "unit": "ng/mL"}, {"measurement": "half-life", "setting": "[9]", "value": 14.4, "unit": "h"}, {"measurement": "Tmax", "setting": "[10]", "value": 0.5, "unit": "h"}, {"measurement": "Ki", "setting": "Cannabinoid receptor 1", "value": 124, "unit": "nM"}, {"measurement": "Activity", "setting": "Rattus norvegicus [11]", "value": "inactive"}, {"measurement": "MRT", "setting": "[12]", "value": 14.3, "unit": "h"}, {"measurement": "Activity", "setting": "Rattus norvegicus [13]", "value": "inactive"}, {"measurement": "half-life", "setting": "[14]", "value": 13.9, "unit": "h"}, {"measurement": "Ki", "setting": "Cannabinoid receptor 2", "value": 383, "unit": "nM"}, {"measurement": "AUC(0-t)", "setting": "[15]", "value": 340, "unit": "ng·h/mL"}, {"measurement": "AUC", "setting": "[16]", "value": 330, "unit": "ng·h/mL"}, {"measurement": "Activity", "setting": "Rattus norvegicus [17]", "value": "inactive"}, {"measurement": "Activity", "setting": "Brain", "value": 97, "unit": "%"}, {"measurement": "Activity", "setting": "Rattus norvegicus [18]", "value": "inactive"}, {"measurement": "Activity", "setting": "Rattus norvegicus [19]", "value": "inactive"}, {"measurement": "Cmax", "setting": "[20]", "value": 110, "unit": "ng/mL"}, {"measurement": "Activity", "setting": "Rattus norvegicus [21]", "value": "inactive"}, {"measurement": "MRT", "setting": "[22]", "value": 14.8, "unit": "h"}]}, {"smiles": "Cc1c(C(=O)NCCCCCO)nn(-c2ccc(Cl)cc2Cl)c1-n1cccc1", "values": [{"measurement": "Ki", "setting": "Cannabinoid receptor 1", "value": 534, "unit": "nM"}, {"measurement": "Ki", "setting": "Cannabinoid receptor 2", "value": 2340, "unit": "nM"}]}, {"smiles": "CCC(C)(C)NC(=O)c1nn(-c2ccc(Cl)cc2Cl)c(-n2c(C)ccc2C)c1C", "values": [{"measurement": "Ki", "setting": "Cannabinoid receptor 1", "value": 193, "unit": "nM"}, {"measurement": "Ki", "setting": "Cannabinoid receptor 2", "value": 121, "unit": "nM"}]}, {"smiles": "CCCNC(=O)c1nn(-c2ccc(Cl)cc2Cl)c(-n2c(C)ccc2C)c1C", "values": [{"measurement": "Ki", "setting": "Cannabinoid receptor 1", "value": 290, "unit": "nM"}, {"measurement": "Ki", "setting": "Cannabinoid receptor 2", "value": 1950, "unit": "nM"}]}, {"smiles": "Cc1c(C(=O)NCCC(C)(C)C)nn(-c2ccc(F)cc2F)c1-n1c(C)ccc1C", "values": [{"measurement": "Ki", "setting": "Cannabinoid receptor 1", "value": 90.7, "unit": "nM"}, {"measurement": "Ki", "setting": "Cannabinoid receptor 2", "value": 163, "unit": "nM"}]}, {"smiles": "CCCNC(=O)c1nn(-c2ccc(Cl)cc2Cl)c(-n2cccc2)c1C", "values": [{"measurement": "Ki", "setting": "Cannabinoid receptor 1", "value": 550, "unit": "nM"}, {"measurement": "Ki", "setting": "Cannabinoid receptor 2", "value": 1500, "unit": "nM"}]}, {"smiles": "Cc1c(C(=O)NC(C)C)nn(-c2ccc(Cl)cc2Cl)c1-n1cccc1", "values": [{"measurement": "Ki", "setting": "Cannabinoid receptor 1", "value": 519, "unit": "nM"}, {"measurement": "Ki", "setting": "Cannabinoid receptor 2", "value": 1130, "unit": "nM"}]}, {"smiles": "CCCCCCCNC(=O)c1nn(-c2ccc(F)cc2F)c(-n2c(C)ccc2C)c1C", "values": [{"measurement": "Ki", "setting": "Cannabinoid receptor 1", "value": 368, "unit": "nM"}, {"measurement": "Ki", "setting": "Cannabinoid receptor 2", "value": 365, "unit": "nM"}]}, {"smiles": "Cc1c(C(=O)NC(C)(C)C)nn(-c2ccc(Cl)cc2Cl)c1-n1cccc1", "values": [{"measurement": "Ki", "setting": "Cannabinoid receptor 1", "value": 89.5, "unit": "nM"}, {"measurement": "Ki", "setting": "Cannabinoid receptor 2", "value": 14.6, "unit": "nM"}]}, {"smiles": "CCCCCCNC(=O)c1nn(-c2ccc(F)cc2F)c(-n2c(C)ccc2C)c1C", "values": [{"measurement": "Ki", "setting": "Cannabinoid receptor 1", "value": 311, "unit": "nM"}, {"measurement": "Ki", "setting": "Cannabinoid receptor 2", "value": 487, "unit": "nM"}]}, {"smiles": "CCCCNC(=O)c1nn(-c2ccc(Cl)cc2Cl)c(-n2c(C)ccc2C)c1C", "values": [{"measurement": "Ki", "setting": "Cannabinoid receptor 1", "value": 123, "unit": "nM"}, {"measurement": "Ki", "setting": "Cannabinoid receptor 2", "value": 460, "unit": "nM"}]}, {"smiles": "CCCCCCCNC(=O)c1nn(-c2ccc(Cl)cc2Cl)c(-n2cccc2)c1C", "values": [{"measurement": "Ki", "setting": "Cannabinoid receptor 1", "value": 211, "unit": "nM"}, {"measurement": "Ki", "setting": "Cannabinoid receptor 2", "value": 255, "unit": "nM"}]}]}
